For the data set, the system named is MS2 coat protein. As to the kind of experiment: apparent Kd, MS2 coat protein; higher = weaker binding; RNA-MaP array; FMN 200 µM where present. An outline of the steps:
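Each design was made on Illumina sequencing-chip clusters by stalled E. coli RNA polymerase and titrated with SNAP-549-labelled MS2 coat protein from 0.7 or 1.5 nM, doubling to 3 µM, in the absence and then the presence of constant ligand. The buffer was 100 mM Tris-HCl pH 7.5, 80 mM KCl, 4 mM MgCl2, BSA, DTT, yeast tRNA and Tween-20. The apparent Kd is the median of filtered per-cluster fits of binding curves, with green signal normalised to red-channel RNA signal and control-cluster median Fmax.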

[1] abbreviates: designed as: OFF switch for flavin mononucleotide, no ligand.
[2] abbreviates: ligand present: flavin mononucleotide, designed as: OFF switch for flavin mononucleotide.
[3] abbreviates: designed as: ON switch for flavin mononucleotide, no ligand.
The mark [4] stands for this setting: ligand present: flavin mononucleotide, designed as: ON switch for flavin mononucleotide.

On to “CUUUUGUGAGGAUAUCAGUAGUAAAUUAAUAAAAUUACUACUGAGAAGGCACAUGAGGAUCACCCAUGUUCCUU”, for which the “apparent Kd” value came to 14.5 nM under setting [1] and 29.5 nM under setting [2].
As to “GGAUCGAAAGUGAGGAUAUGCUGGUCCUUGGAUCAGCAGAAGGCACAUGAGGAUCACCCAUGUGGUAACGGUCC”, the “apparent Kd” value runs as follows: under setting [1], 33.8 nM; under setting [2], 172 nM.
As for “AGUCGGCGAGGAUAUACAUGAGGAUCACCCAUGUGAGAGAAUAAAGUGAGUUAGACAAGUAGAAGGCGCUGACA”, the “apparent Kd” value reads like this: under setting [1], 47.4 nM; under setting [2], 415 nM.
As to “GGAUCGAGUGUGAGGAUAUGCUGGUCCUUGGAUCAGCAGAAGGCACAUGAGGAUCACCCAUGUCCAAACGGUCC”, the “apparent Kd” value by setting is: under setting [1], 266 nM; under setting [2], 388 nM.
On to “CAGUACUGAGGAUAUACAUGAGGAUCACCCAUGUGUUCCAGCUAGGAAACGAGCAAAAGUAGAAGGCAGUACUG”, for which the “apparent Kd” value reads like this: under setting [1], 21.9 nM; under setting [2], 282 nM.
Turning to “UUUAUGGGACAGAAGGGCAUUUACAUGAGGAUCACCCAUGUUCAUCAUUGCAGGAUAUGUAUUACAUGAGGAUCACCUAUGUUC”, the “apparent Kd” value reads like this: under setting [3], 170 nM; under setting [4], 82.5 nM.
Take “UGGUACUAGGGAGGAUAUGGGAAGAUACAUGAGGAUCACCCAUGUUUAAGAAUGCCGAGAAGCAACUAGAAGGCCCUAGUACCU”: the “apparent Kd” value is, setting by setting: under setting [3], 332 nM; under setting [4], 19.5 nM.
On to “UAUAUAUAGUAAGGAUAUGUAUUUAUAUUAUAAACAGAAGGUACUGACAUGAGGAUCACCCAUGUUUUAGUGUGGGCAUGUAGA”, for which the “apparent Kd” value is 77.9 nM under setting [1] and 114 nM under setting [2].
Take “GUAGUAUAAAGUUCAUAAUAUAGGAUAGAAGGUGAAAAUUUGACAUGAGGAUCACCCAUGUAAUUCAAGGAUAUGUAGUUACUC”: the “apparent Kd” value was 128 nM under setting [3] and 96.5 nM under setting [4].
With “CAGUCUACAGGAUAUACAUGAGGAUCACCCAUGUGUAUUCACUUUCAGUAGUCCAUAUGUAGAAGGGUAGACUG”, the “apparent Kd” value was 15.9 nM under setting [1] and 22.5 nM under setting [2].
“AACUGACAUGAGGAUCACCCAUGUCAGGAUAUGAUUUGACGAAAUAAAAUAAGUCAUAUCAGAAGGGACAUGGA”: the “apparent Kd” value under setting [1] was found to be 25.9 nM and the “apparent Kd” value under setting [2] came to 46.9 nM.
For the sequence “CUACGUGUCGAGAAGGGCUCACGUAACGGAACAGCAGGAUAUCGACAUGAGGAUCACCCAUGUCGGAACGAACGGAUCUUUAAU”, the “apparent Kd” value reads like this: under setting [1], 7.24 nM; under setting [2], 8.18 nM.
On to “UGGUACAUCGGAGGAUAUCAUGUGAAAACAUGAGGAUCACCCAUGUCGAUGGAGACAUCGGAGAUUGAGAAGGCCGAUGUACCU”, for which the “apparent Kd” value under setting [3] came to 1470 nM and the “apparent Kd” value under setting [4] came out at 49.9 nM.
For “GGAUAGGACAGAGGAUAUACGUGCUAGAGAUACUAGCAAAAUUUCCUCACAUGAGGAUCACCCAUGUAGAAGGCUGUCCUAUCG”, the “apparent Kd” value by setting is: under setting [1], 46 nM; under setting [2], 954 nM.
In the case of “UAUAUAUAGUAAGGAUAUGUAUUUAUUUCAUAAACAGAAGGUACUGACAUGAGGAUCACCCAUGUUUUAGUGUGGGCAUGUAGA”, the “apparent Kd” value under setting [1] was found to be 81.8 nM and the “apparent Kd” value under setting [2] was determined as 121 nM.
For the sequence “AAACUACUAGGAUAUACAACGGUGUCCUAACUACUAAGAAAACAUGAGGAUCACCCAUGUAGAAGGAGUAGUGA”, the “apparent Kd” value runs as follows: under setting [1], 34.5 nM; under setting [2], 62.3 nM.
For “UUUAUUAAACAAGGAUAUCAUUUGUGUACAAGUUUUACAUGAGGAUCACCCAUGUUAAAUGGUUUUGAGAAGGUGUUUAGAAUU”, the “apparent Kd” value was 34.2 nM under setting [3] and 25.2 nM under setting [4].
Take “CAGGAUAGAGGAUAUACAUAGAUACAGGUUCAUGUAAUCCUACAUGAGGAUCACCCAUGUAGAAGGCUAUCCUG”: the “apparent Kd” value reads like this: under setting [1], 15 nM; under setting [2], 43.3 nM.
Regarding “AUAAUUAUAUAUUUCCCAAGAAUCAGAAGGCGUUACAUGAGGAUCACCCAUGUUUUGUAUAGUAACGAGGAUAUGAUAUGGAAA”, the “apparent Kd” value by setting is: under setting [1], 16.3 nM; under setting [2], 14.5 nM.
The matching figures for “UAAUAAAGUGUGAGGAUAUGCUGGUCCUUGGAUCAGCAGAAGGCACAUGAGGAUCACCCAUGUAAUAUAUAUAU”: 87.7 nM and 223 nM.

(Values after the EternaBench riboswitch data.)
